From ChEMBL document CHEMBL4390678, “Structure-Activity Relationship of Purine and Pyrimidine Nucleotides as Ecto-5'-Nucleotidase (CD73) Inhibitors” (J Med Chem, 2019)

Columns and labels:
[1] = target: T1, 5'-nucleotidase (Rattus norvegicus, UniProt P21588); experiment: Inhibition of recombinant rat C-terminal His-tagged soluble form of CD73 expressed in baculovirus infected Sf9 insect cells using [2,8-3H]AMP as substrate measured after 25 mins by scintillation counting method
T1 sequence (P21588 whole entry): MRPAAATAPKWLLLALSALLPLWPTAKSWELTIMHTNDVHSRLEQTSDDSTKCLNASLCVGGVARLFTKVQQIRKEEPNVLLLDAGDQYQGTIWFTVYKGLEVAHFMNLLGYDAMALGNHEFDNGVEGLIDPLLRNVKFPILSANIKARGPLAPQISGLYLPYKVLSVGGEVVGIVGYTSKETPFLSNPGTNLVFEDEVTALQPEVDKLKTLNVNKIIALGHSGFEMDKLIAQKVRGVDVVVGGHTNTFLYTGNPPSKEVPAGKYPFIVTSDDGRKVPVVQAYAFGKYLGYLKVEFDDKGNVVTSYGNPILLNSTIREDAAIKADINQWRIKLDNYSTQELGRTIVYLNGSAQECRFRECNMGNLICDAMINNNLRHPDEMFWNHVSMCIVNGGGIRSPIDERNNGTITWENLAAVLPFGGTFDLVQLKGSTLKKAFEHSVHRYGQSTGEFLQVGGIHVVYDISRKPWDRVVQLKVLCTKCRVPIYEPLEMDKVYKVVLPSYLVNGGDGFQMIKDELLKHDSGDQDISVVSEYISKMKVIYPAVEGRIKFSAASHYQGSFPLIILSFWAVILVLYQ
Outline: (§1)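 Enzyme is soluble rat CD73 from Sf9 cells, 1.63 ng per vial, in 25 mM Tris, 140 mM NaCl, 25 mM NaH2PO4, pH 7.4. […] Stopped by LaCl3 precipitation and GF/B filtration, then counted. Each compound first screened at 1 µM.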

[2] = target: T2, 5'-nucleotidase (Rattus norvegicus) (UniProt P21588); experiment: Inhibition of recombinant rat C-terminal His-tagged soluble form of CD73 expressed in baculovirus infected Sf9 insect cells at 1 uM using [2,8-3H]AMP as substrate measured after 25 mins by scintillation counting method relative to control; outline: as §1
T2 sequence (whole entry): T1 sequence (P21588 whole entry)

[3] = target: T3, 5'-nucleotidase (Homo sapiens, UniProt P21589); experiment: Inhibition of recombinant human C-terminal His-tagged soluble form of CD73 expressed in baculovirus infected Sf9 insect cells using [2,8-3H]AMP as substrate measured after 25 mins by scintillation counting method
T3 sequence (P21589 whole entry): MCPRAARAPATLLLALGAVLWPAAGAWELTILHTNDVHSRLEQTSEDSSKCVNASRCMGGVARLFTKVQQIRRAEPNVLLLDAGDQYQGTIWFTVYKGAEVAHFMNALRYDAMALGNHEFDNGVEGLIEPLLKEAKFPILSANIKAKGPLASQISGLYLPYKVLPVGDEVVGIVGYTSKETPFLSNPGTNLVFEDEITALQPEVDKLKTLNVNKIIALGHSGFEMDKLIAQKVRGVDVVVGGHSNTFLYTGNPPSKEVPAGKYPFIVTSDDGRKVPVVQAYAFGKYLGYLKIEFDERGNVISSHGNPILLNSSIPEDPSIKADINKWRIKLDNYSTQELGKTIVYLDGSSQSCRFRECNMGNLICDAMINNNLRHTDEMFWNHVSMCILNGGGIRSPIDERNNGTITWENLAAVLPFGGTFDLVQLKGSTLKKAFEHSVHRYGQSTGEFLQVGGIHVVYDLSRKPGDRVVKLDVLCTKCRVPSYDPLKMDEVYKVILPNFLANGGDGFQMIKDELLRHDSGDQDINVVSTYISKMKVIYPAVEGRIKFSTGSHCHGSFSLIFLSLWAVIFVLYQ
Outline: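 Soluble human CD73 lacking the GPI signal, with a C-terminal 6xHis tag, secreted from baculovirus-infected Sf9 cells and purified on Ni-NTA; 0.365 ng per vial. […] Product separated by lanthanum chloride precipitation and filtration, then scintillation counted.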

[4] = target: T3, 5'-nucleotidase; experiment: Inhibition of CD73 in human MDA-MB-231 cell membranes using [2,8-3H]AMP as substrate measured after 25 mins by scintillation counting method
Outline: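 MDA-MB-231 membranes (7.4 ng protein per vial) in 25 mM Tris, 140 mM NaCl, 25 mM NaH2PO4, pH 7.4. […] Stopped with cold LaCl3/acetate buffer pH 4.0 and filtered on GF/B. Background-subtracted and normalized to the uninhibited control.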

[5] = species: Homo sapiens; experiment: Inhibition of cytosolic nucleotidase in MaMel.65-CD73 cell cytosolic extract (unknown origin) at 100 uM using AMP as substrate preincubated for 5 mins followed by substrate addition and measured after 60 mins by malachite green oxalate dye based colorimetric method relative to control
Outline: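 Cytosolic extract of CRISPR CD73-knockout MaMel.65 melanoma cells, 15.25 µg, in 50 mM Tris pH 7.0 with 100 mM KCl and 5 mM MgCl2. […] After 60 min, heat-stopped at 95°C. Released phosphate read with malachite green/molybdate at 600 nm. Levamisole 1 mM plus NaF 5 mM served as positive control. Three experiments in duplicate.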

SMILES | Ki [1] [nM] | inhibition [2] [%] | Ki [3] [nM] | Ki [4] [nM] | inhibition [5] [%]
O=c1[nH]/c(=N/OCc2ccccc2)ccn1[C@H]1C[C@H](O)[C@@H](COP(=O)(O)CP(=O)(O)O)O1 | 780 | > 50 | – | – | –
O=c1[nH]c(=O)n([C@@H]2O[C@H](COP(=O)(O)CP(=O)(O)O)[C@@H](O)[C@H]2O)cc1Cl | 86.7 | > 50 | – | – | –
Cc1cn([C@@H]2O[C@H](COP(=O)(O)CP(=O)(O)O)[C@@H](O)[C@H]2O)c(=O)[nH]/c1=N/OCc1ccccc1 | 321 | > 50 | – | – | –
O=c1[nH]/c(=N/OCc2ccc3ccccc3c2)ccn1[C@@H]1O[C@H](COP(=O)(O)CP(=O)(O)O)[C@@H](O)[C@H]1O | 18.8 | > 50 | 6.88 | 6.29 | -5
O=c1cc(O)ccn1[C@@H]1O[C@H](COP(=O)(O)CP(=O)(O)O)[C@@H](O)[C@H]1O | > 1000 | 19 | – | – | –
CCOP(=O)(O)OP(=O)(O)OC[C@H]1O[C@@H](n2ccc(=O)[nH]c2=S)[C@H](O)[C@@H]1O | > 1000 | 10 | – | – | –
Cc1cn([C@@H]2O[C@H](COP(=O)(O)CCP(=O)(O)O)[C@@H](O)[C@H]2O)c(=O)[nH]c1=O | > 1000 | 9 | – | – | –
O=c1ccn([C@@H]2O[C@H](COP(=O)(O)CP(=O)(O)O)[C@@H](O)[C@H]2O)c(=O)[nH]1 | 1830 | > 50 | – | – | –
O=c1ccn([C@@H]2O[C@H](COP(=O)(O)CP(=O)(O)O)[C@@H](O)[C@H]2O)c(=S)[nH]1 | > 1000 | 7 | – | – | –
C=C(Cl)c1cn([C@@H]2O[C@H](COP(=O)(O)CP(=O)(O)O)[C@@H](O)[C@H]2O)c(=O)n(C)c1=O | 1050 | > 50 | – | – | –
O=c1cnn([C@@H]2O[C@H](COP(=O)(O)CP(=O)(O)O)[C@@H](O)[C@H]2O)c(=O)[nH]1 | > 1000 | 21 | – | – | –
O=c1ccn([C@H]2C[C@H](O)[C@@H](CO[P@@](=O)(O)CP(=O)(O)O)O2)c(=O)[nH]1 | > 1000 | 37 | – | – | –
Nc1ncnc2c1ccn2[C@@H]1O[C@H](COP(=O)(O)CP(=O)(O)O)[C@@H](O)[C@H]1O | 88.6 | > 50 | – | – | –
Nc1nc(=O)n([C@@H]2O[C@H](COP(=O)(O)CP(=O)(O)O)[C@@H](O)[C@H]2O)cc1F | 349 | > 50 | – | – | –
CCCn1c(=O)ccn([C@@H]2O[C@H](COP(=O)(O)CP(=O)(O)O)[C@@H](O)[C@H]2O)c1=O | > 1000 | 7 | – | – | –
Nc1ccn([C@@H]2O[C@H](COP(=O)(O)CP(=O)(O)O)[C@@H](O)[C@H]2O)c(=O)n1 | 898 | > 50 | – | – | –
Cc1cn([C@@H]2O[C@H](COP(=O)(O)CP(=O)(O)O)[C@@H](O)[C@H]2O)c(=O)[nH]c1=O | 338 | > 50 | – | – | –
O=c1ccn([C@@H]2O[C@H](COP(=O)(O)CCP(=O)(O)O)[C@@H](O)[C@H]2O)c(=O)[nH]1 | > 1000 | 4 | – | – | –
Nc1ncnc2c1ncn2[C@@H]1O[C@H](COP(=O)(O)CP(=O)(O)O)[C@@H](O)[C@H]1N | > 1000 | 2 | – | – | –
CCn1c(=O)ccn([C@@H]2O[C@H](COP(=O)(O)CP(=O)(O)O)[C@@H](O)[C@H]2O)c1=O | > 1000 | 4 | – | – | –
N[C@@H]1[C@H](O)[C@@H](COP(=O)(O)CP(=O)(O)O)O[C@H]1n1ccc(=O)[nH]c1=O | > 1000 | 2 | – | – | –
CO/N=c1/ccn([C@@H]2O[C@H](COP(=O)(O)CP(=O)(O)O)[C@@H](O)[C@H]2O)c(=O)[nH]1 | 257 | > 50 | – | – | –
C#Cc1cn([C@@H]2O[C@H](COP(=O)(O)CP(=O)(O)O)[C@@H](O)[C@H]2O)c(=O)[nH]c1=O | 276 | > 50 | – | – | –

SMILES | Ki [1] [nM] | inhibition [2] [%] | Ki [3] [nM] | Ki [4] [nM] | inhibition [5] [%]
CCn1c(=O)n([C@@H]2O[C@H](COP(=O)(O)CP(=O)(O)O)[C@@H](O)[C@H]2O)cc/c1=N\OCc1ccccc1 | 262 | > 50 | – | – | –
Nc1ncnc2c1ncn2[C@@H]1O[C@H](CO)[C@@H](OP(=O)(O)CP(=O)(O)O)[C@H]1N | > 1000 | 8 | – | – | –
O=c1ccn([C@@H]2O[C@H](COP(=O)(O)CP(=O)(O)O)[C@@H](O)[C@H]2O)c(=O)n1Cc1ccccc1 | > 1000 | 3 | – | – | –
O=c1ccn([C@@]23C[C@H]2[C@H](COP(=O)(O)CP(=O)(O)O)[C@@H](O)[C@H]3O)c(=O)[nH]1 | > 1000 | 12 | – | – | –
Cn1c(=O)ccn([C@@H]2O[C@H](COP(=O)(O)CP(=O)(O)O)[C@@H](O)[C@H]2O)c1=O | 1860 | > 50 | – | – | –
O=c1[nH]c(=O)n([C@@H]2O[C@H](COP(=O)(O)CP(=O)(O)O)[C@@H](O)[C@H]2O)cc1Br | 88.7 | > 50 | – | – | –
O=c1[nH]/c(=N\OCc2ccccc2)ccn1[C@@H]1O[C@H](COP(=O)(O)CP(=O)(O)O)[C@@H](O)[C@H]1O | 112 | > 50 | – | – | –
O=c1ccn([C@@H]2O[C@H](COP(=O)(O)CP(=O)(O)O)[C@@H](O)[C@@H]2O)c(=O)[nH]1 | > 1000 | 8 | – | – | –
Nc1ccnc2c1ncn2[C@@H]1O[C@H](COP(=O)(O)CP(=O)(O)O)[C@@H](O)[C@H]1O | > 1000 | 36 | – | – | –
Cc1cn([C@H]2C[C@H](O)[C@@H](COP(=O)(O)CP(=O)(O)O)O2)c(=O)[nH]c1=O | 639 | > 50 | – | – | –
Nc1ncnc2c1ncn2[C@H]1C[C@H](O)[C@@H](COP(=O)(O)CP(=O)(O)O)O1 | > 1000 | 30 | – | – | –
Nc1nccc2c1ncn2[C@@H]1O[C@H](COP(=O)(O)CP(=O)(O)O)[C@@H](O)[C@H]1O | > 1000 | 36 | – | – | –
[N-]=[N+]=N[C@@H]1[C@H](O)[C@@H](COP(=O)(O)CP(=O)(O)O)O[C@H]1n1ccc(=O)[nH]c1=O | > 1000 | 9 | – | – | –
O=c1[nH]c(=O)n([C@@H]2O[C@H](COP(=O)(O)CP(=O)(O)O)[C@@H](O)[C@H]2O)cc1I | 162 | > 50 | – | – | –
Cc1cn([C@@H]2O[C@H](COP(=O)(O)CP(=O)(O)O)[C@@H](O)[C@H]2O)c(=O)nc1N | 2030 | > 50 | – | – | –
O=c1ccn([C@@H]2O[C@H](COP(=O)(O)CP(=O)(O)O)[C@@H](O)[C@H]2F)c(=O)[nH]1 | > 1000 | 11 | – | – | –
O=c1ccn([C@@H]2O[C@H](COP(=O)(O)CP(=O)(O)O)[C@@H](O)[C@@H]2F)c(=O)[nH]1 | 1750 | > 50 | – | – | –
C=C(Cl)c1cn([C@@H]2O[C@H](COP(=O)(O)CP(=O)(O)O)[C@@H](O)[C@H]2O)c(=O)[nH]c1=O | 424 | > 50 | – | – | –
CO[C@@H]1[C@H](O)[C@@H](COP(=O)(O)CP(=O)(O)O)O[C@H]1n1cc(C)c(=O)[nH]c1=O | > 1000 | 3 | – | – | –
O=c1[nH]/c(=N/OCc2ccccc2)c(F)cn1[C@@H]1O[C@H](COP(=O)(O)CP(=O)(O)O)[C@@H](O)[C@H]1O | 85.1 | > 50 | 15.9 | 16.6 | –
Nc1nc(=O)n([C@@H]2O[C@H](COP(=O)(O)CP(=O)(O)O)[C@@H](O)[C@H]2O)cc1I | 502 | > 50 | – | – | –
Nc1ccn([C@H]2C[C@H](O)[C@@H](COP(=O)(O)CP(=O)(O)O)O2)c(=O)n1 | > 1000 | 18 | – | – | –
Nc1ncnc2c1ncn2[C@@H]1O[C@H](COP(=O)(O)CP(=O)(O)O)C[C@H]1O | 1970 | > 50 | – | – | –
